Assay results as given in ChEMBL document CHEMBL3994579, “Synthesis and antibacterial activity of novel 3-O-descladinosylazithromycin derivatives” (2017).
In brackets after ≈: the same amount, converted by molar mass.

How the values were obtained:
Type in all cases: functional
Staphylococcus aureus [1] = assay: Antibacterial activity against […] Staphylococcus aureus ATCC 29213 by broth microdilution method
How it was run: (§1)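 Broth microdilution per NCCL recommendation, read as minimal inhibitory concentration, run alongside azithromycin and clarithromycin references. Strains: S. pneumoniae B1 (erythromycin-resistant, ermB), A22072 (erythromycin-resistant, mefA), AB11 (erythromycin-resistant, erm and mef); S. aureus ATCC29213 ([…]); S. epidermidis clinical isolate (penicillin-resistant, not characterized).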

Bacillus subtilis = assay: Antibacterial activity against erythromycin/penicillin-susceptible Bacillus subtilis ATCC 9372 by broth microdilution method
How it was run: (§2)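 MICs were determined in vitro by broth microdilution following the NCCL-recommended method. Azithromycin and clarithromycin were run alongside as reference antibiotics on the same strain panel.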

Escherichia coli = assay: Antibacterial activity against penicillin-susceptible Escherichia coli ATCC 25922 by broth microdilution method; how it was run: as §2
Streptococcus pneumoniae [2] = assay: Antibacterial activity against erythromycin-resistant Streptococcus pneumoniae B1 expressing ermB gene by broth microdilution method; how it was run: as §1
[3] = tested on: Staphylococcus epidermidis; assay: Antibacterial activity against penicillin-resistant Staphylococcus epidermidis clinical isolate by broth microdilution method; how it was run: as §1
Pseudomonas aeruginosa = assay: Antibacterial activity against penicillin-susceptible Pseudomonas aeruginosa ATCC 27853 by broth microdilution method; how it was run: as §2
Streptococcus pneumoniae [4] = assay: Antibacterial activity against erythromycin-resistant Streptococcus pneumoniae A22072 expressing mefA gene by broth microdilution method; how it was run: as §1
Staphylococcus aureus [5] = assay: Antibacterial activity against erythromycin-susceptible Staphylococcus aureus ATCC 25923 by broth microdilution method; how it was run: as §2
Streptococcus pyogenes [6] = assay: Antibacterial activity against erythromycin-susceptible Streptococcus pyogenes clinical isolate by broth microdilution method; how it was run: as §2
Streptococcus pyogenes [7] = assay: Antibacterial activity against erythromycin-resistant Streptococcus pyogenes R1 clinical isolate by broth microdilution method
Streptococcus pneumoniae [8] = assay: Antibacterial activity against erythromycin-resistant Streptococcus pneumoniae AB11 expressing ermB/mefA genes by broth microdilution method; how it was run: as §1

| SMILES | MIC (Staphylococcus aureus [1]) | MIC (Bacillus subtilis) | MIC (Escherichia coli) | MIC (Streptococcus pneumoniae [2]) | MIC [3] | MIC (Pseudomonas aeruginosa) | MIC (Streptococcus pneumoniae [4]) | MIC (Staphylococcus aureus [5]) | MIC (Streptococcus pyogenes [6]) | MIC (Streptococcus pyogenes [7]) | MIC (Streptococcus pneumoniae [8]) |
| --- | --- | --- | --- | --- | --- | --- | --- | --- | --- | --- | --- |
| CC[C@H]1OC(=O)[C@H](C)[C@@H](O)[C@H](C)[C@@H](O[C@@H]2O[C@H](C)C[C@H](N(C)C)[C@H]2OC(=O)Nc2cccc(Cl)c2)[C@](C)(O)C[C@@H](C)CN(C)[C@H](C)[C@H]2OC(=O)O[C@@]21C | 128 µg/mL (≈ 166 µM) | 8 µg/mL (≈ 10.4 µM) | 32 µg/mL (≈ 41.5 µM) | 64 µg/mL (≈ 83.1 µM) | 32 µg/mL (≈ 41.5 µM) | 64 µg/mL (≈ 83.1 µM) | 8 µg/mL (≈ 10.4 µM) | 16 µg/mL (≈ 20.8 µM) | 1 µg/mL (≈ 1.3 µM) | 64 µg/mL (≈ 83.1 µM) | 32 µg/mL (≈ 41.5 µM) |
| CC[C@H]1OC(=O)[C@H](C)[C@@H](O)[C@H](C)[C@@H](O[C@@H]2O[C@H](C)C[C@H](N(C)C)[C@H]2OC(=O)Nc2ccccc2C)[C@](C)(O)C[C@@H](C)CN(C)[C@H](C)[C@H]2OC(=O)O[C@@]21C | 32 µg/mL (≈ 42.7 µM) | 4 µg/mL (≈ 5.33 µM) | 64 µg/mL (≈ 85.3 µM) | 64 µg/mL (≈ 85.3 µM) | 16 µg/mL (≈ 21.3 µM) | 64 µg/mL (≈ 85.3 µM) | 2 µg/mL (≈ 2.67 µM) | 4 µg/mL (≈ 5.33 µM) | 0.5 µg/mL (≈ 0.667 µM) | 64 µg/mL (≈ 85.3 µM) | 4 µg/mL (≈ 5.33 µM) |
| CC[C@H]1OC(=O)[C@H](C)[C@@H](OC(=O)n2ccnc2)[C@H](C)[C@@H](O[C@@H]2O[C@H](C)C[C@H](N(C)C)[C@H]2OC(C)=O)[C@](C)(O)C[C@@H](C)CN(C)[C@H](C)[C@H]2OC(=O)O[C@@]21C | 128 µg/mL (≈ 170 µM) | 128 µg/mL (≈ 170 µM) | 32 µg/mL (≈ 42.5 µM) | 256 µg/mL (≈ 340 µM) | 128 µg/mL (≈ 170 µM) | 128 µg/mL (≈ 170 µM) | 16 µg/mL (≈ 21.3 µM) | 128 µg/mL (≈ 170 µM) | 8 µg/mL (≈ 10.6 µM) | 56 µg/mL (≈ 74.4 µM) | 256 µg/mL (≈ 340 µM) |
| CC[C@H]1OC(=O)[C@H](C)[C@@H](OC(=O)Nc2cccc(OC)c2)[C@H](C)[C@@H](O[C@@H]2O[C@H](C)C[C@H](N(C)C)[C@H]2OC(C)=O)[C@](C)(O)C[C@@H](C)CN(C)[C@H](C)[C@H]2OC(=O)O[C@@]21C | 64 µg/mL (≈ 79.2 µM) | 16 µg/mL (≈ 19.8 µM) | 64 µg/mL (≈ 79.2 µM) | 128 µg/mL (≈ 158 µM) | 32 µg/mL (≈ 39.6 µM) | 64 µg/mL (≈ 79.2 µM) | 16 µg/mL (≈ 19.8 µM) | 32 µg/mL (≈ 39.6 µM) | 2 µg/mL (≈ 2.48 µM) | 128 µg/mL (≈ 158 µM) | 32 µg/mL (≈ 39.6 µM) |
| CC[C@H]1OC(=O)[C@H](C)[C@@H](O)[C@H](C)[C@@H](O[C@@H]2O[C@H](C)C[C@H](N(C)C)[C@H]2OC(=O)Nc2ccc(F)cc2)[C@](C)(O)C[C@@H](C)CN(C)[C@H](C)[C@H]2OC(=O)O[C@@]21C | 128 µg/mL (≈ 170 µM) | 64 µg/mL (≈ 84.9 µM) | 128 µg/mL (≈ 170 µM) | 64 µg/mL (≈ 84.9 µM) | 64 µg/mL (≈ 84.9 µM) | 128 µg/mL (≈ 170 µM) | 4 µg/mL (≈ 5.31 µM) | 16 µg/mL (≈ 21.2 µM) | 1 µg/mL (≈ 1.33 µM) | 64 µg/mL (≈ 84.9 µM) | 8 µg/mL (≈ 10.6 µM) |
| CC[C@H]1OC(=O)[C@H](C)[C@@H](OC(=O)Nc2ccccc2C)[C@H](C)[C@@H](O[C@@H]2O[C@H](C)C[C@H](N(C)C)[C@H]2OC(C)=O)[C@](C)(O)C[C@@H](C)CN(C)[C@H](C)[C@H]2OC(=O)O[C@@]21C | 64 µg/mL (≈ 80.8 µM) | 8 µg/mL (≈ 10.1 µM) | 64 µg/mL (≈ 80.8 µM) | 256 µg/mL (≈ 323 µM) | 128 µg/mL (≈ 162 µM) | 64 µg/mL (≈ 80.8 µM) | 8 µg/mL (≈ 10.1 µM) | 16 µg/mL (≈ 20.2 µM) | 1 µg/mL (≈ 1.26 µM) | 256 µg/mL (≈ 323 µM) | 16 µg/mL (≈ 20.2 µM) |
| CC[C@H]1OC(=O)[C@H](C)[C@@H](O)[C@H](C)[C@@H](O[C@@H]2O[C@H](C)C[C@H](N(C)C)[C@H]2OC(=O)Nc2cccc(C)c2)[C@](C)(O)C[C@@H](C)CN(C)[C@H](C)[C@H]2OC(=O)O[C@@]21C | 128 µg/mL (≈ 171 µM) | 32 µg/mL (≈ 42.7 µM) | 64 µg/mL (≈ 85.3 µM) | 128 µg/mL (≈ 171 µM) | 32 µg/mL (≈ 42.7 µM) | 128 µg/mL (≈ 171 µM) | 128 µg/mL (≈ 171 µM) | 32 µg/mL (≈ 42.7 µM) | 1 µg/mL (≈ 1.33 µM) | 64 µg/mL (≈ 85.3 µM) | 64 µg/mL (≈ 85.3 µM) |
| CCCCc1ccc(NC(=O)O[C@H]2[C@H](O[C@@H]3[C@@H](C)[C@H](O)[C@@H](C)C(=O)O[C@H](CC)[C@@]4(C)OC(=O)O[C@@H]4[C@@H](C)N(C)C[C@H](C)C[C@@]3(C)O)O[C@H](C)C[C@@H]2N(C)C)cc1 | 128 µg/mL (≈ 162 µM) | 128 µg/mL (≈ 162 µM) | 128 µg/mL (≈ 162 µM) | 256 µg/mL (≈ 323 µM) | 64 µg/mL (≈ 80.8 µM) | 128 µg/mL (≈ 162 µM) | 64 µg/mL (≈ 80.8 µM) | 32 µg/mL (≈ 40.4 µM) | 8 µg/mL (≈ 10.1 µM) | 64 µg/mL (≈ 80.8 µM) | 32 µg/mL (≈ 40.4 µM) |
| CC[C@H]1OC(=O)[C@H](C)[C@@H](O)[C@H](C)[C@@H](O[C@@H]2O[C@H](C)C[C@H](N(C)C)[C@H]2OC(=O)Nc2cccc(OC)c2)[C@](C)(O)C[C@@H](C)CN(C)[C@H](C)[C@H]2OC(=O)O[C@@]21C | 128 µg/mL (≈ 167 µM) | 128 µg/mL (≈ 167 µM) | 64 µg/mL (≈ 83.6 µM) | 128 µg/mL (≈ 167 µM) | 64 µg/mL (≈ 83.6 µM) | 64 µg/mL (≈ 83.6 µM) | 16 µg/mL (≈ 20.9 µM) | 32 µg/mL (≈ 41.8 µM) | 2 µg/mL (≈ 2.61 µM) | 128 µg/mL (≈ 167 µM) | 32 µg/mL (≈ 41.8 µM) |
| CC[C@H]1OC(=O)[C@H](C)[C@@H](OC(=O)N(C)c2ccccc2)[C@H](C)[C@@H](O[C@@H]2O[C@H](C)C[C@H](N(C)C)[C@H]2OC(C)=O)[C@](C)(O)C[C@@H](C)CN(C)[C@H](C)[C@H]2OC(=O)O[C@@]21C | – | – | – | – | 128 µg/mL (≈ 162 µM) | – | – | – | – | – | – |
| CC[C@H]1OC(=O)[C@H](C)[C@@H](O)[C@H](C)[C@@H](O[C@@H]2O[C@H](C)C[C@H](N(C)C)[C@H]2OC(=O)Nc2ccccc2)[C@](C)(O)C[C@@H](C)CN(C)[C@H](C)[C@H]2OC(=O)O[C@@]21C | 128 µg/mL (≈ 174 µM) | 32 µg/mL (≈ 43.5 µM) | 64 µg/mL (≈ 87 µM) | 128 µg/mL (≈ 174 µM) | 32 µg/mL (≈ 43.5 µM) | 32 µg/mL (≈ 43.5 µM) | 8 µg/mL (≈ 10.9 µM) | 32 µg/mL (≈ 43.5 µM) | 0.5 µg/mL (≈ 0.679 µM) | 128 µg/mL (≈ 174 µM) | 8 µg/mL (≈ 10.9 µM) |
| CC[C@H]1OC(=O)[C@H](C)[C@@H](OC(=O)Nc2ccccc2F)[C@H](C)[C@@H](O[C@@H]2O[C@H](C)C[C@H](N(C)C)[C@H]2OC(C)=O)[C@](C)(O)C[C@@H](C)CN(C)[C@H](C)[C@H]2OC(=O)O[C@@]21C | 64 µg/mL (≈ 80.4 µM) | 32 µg/mL (≈ 40.2 µM) | 64 µg/mL (≈ 80.4 µM) | 128 µg/mL (≈ 161 µM) | 64 µg/mL (≈ 80.4 µM) | 128 µg/mL (≈ 161 µM) | 8 µg/mL (≈ 10.1 µM) | 32 µg/mL (≈ 40.2 µM) | 4 µg/mL (≈ 5.03 µM) | 128 µg/mL (≈ 161 µM) | 32 µg/mL (≈ 40.2 µM) |
| CC[C@H]1OC(=O)[C@H](C)[C@@H](O)[C@H](C)[C@@H](O[C@@H]2O[C@H](C)C[C@H](N(C)C)[C@H]2OC(=O)Nc2cccc(F)c2)[C@](C)(O)C[C@@H](C)CN(C)[C@H](C)[C@H]2OC(=O)O[C@@]21C | 128 µg/mL (≈ 170 µM) | 128 µg/mL (≈ 170 µM) | 128 µg/mL (≈ 170 µM) | 256 µg/mL (≈ 340 µM) | 64 µg/mL (≈ 84.9 µM) | 128 µg/mL (≈ 170 µM) | 8 µg/mL (≈ 10.6 µM) | 32 µg/mL (≈ 42.4 µM) | 1 µg/mL (≈ 1.33 µM) | 128 µg/mL (≈ 170 µM) | 16 µg/mL (≈ 21.2 µM) |
| CCCCCCNC(=O)O[C@@H]1[C@@H](C)N(C)C[C@H](C)C[C@@](C)(O)[C@H](O[C@@H]2O[C@H](C)C[C@H](N(C)C)[C@H]2O)[C@@H](C)[C@H](OC(=O)Nc2ccccc2)[C@@H](C)C(=O)O[C@H](CC)[C@@]1(C)O | – | 4 µg/mL (≈ 4.78 µM) | 64 µg/mL (≈ 76.5 µM) | – | – | 64 µg/mL (≈ 76.5 µM) | – | 16 µg/mL (≈ 19.1 µM) | 1 µg/mL (≈ 1.19 µM) | – | – |
| CC[C@H]1OC(=O)[C@H](C)[C@@H](OC(=O)Nc2ccccc2)[C@H](C)[C@@H](O[C@@H]2O[C@H](C)C[C@H](N(C)C)[C@H]2OC(C)=O)[C@](C)(O)C[C@@H](C)CN(C)[C@H](C)[C@H]2OC(=O)O[C@@]21C | 128 µg/mL (≈ 165 µM) | 32 µg/mL (≈ 41.1 µM) | 32 µg/mL (≈ 41.1 µM) | 128 µg/mL (≈ 165 µM) | 16 µg/mL (≈ 20.6 µM) | 64 µg/mL (≈ 82.3 µM) | 4 µg/mL (≈ 5.14 µM) | 32 µg/mL (≈ 41.1 µM) | 0.25 µg/mL (≈ 0.321 µM) | 128 µg/mL (≈ 165 µM) | 64 µg/mL (≈ 82.3 µM) |
